ChEMBL document CHEMBL1144067, “Cancer chemopreventive agents (antitumor-promoters) from Ajuga decumbens” (J Nat Prod, 1999)

Assays:
Mus musculus [1] = experiment: Toxicity in 4NQO-induced/glycerol-promoted carcinogenesis mouse model assessed change in body weight at 1.27 mg/week administered twice weekly after 5 weeks of initiation for 22 weeks; type: organism-based; settings: in vivo
In short: (§1)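 Female ICR mice in the 4NQO (0.3 mg s.c.)-initiated, 8% glycerol drinking-water-promoted lung model, 15 per group, test agent at 0.0025% or 0.005%. Body weight recorded at end of the 22-week promotion period.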

Mus musculus [2] = experiment: Inhibition of 4NQO-induced/glycerol-promoted carcinogenesis in mouse assessed number of pulmonary tumors per mouse at 1.27 mg/week administered twice weekly after 5 weeks of initiation for 22 weeks; type: functional
In short: (§2)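 Female SPF ICR mice (6 weeks old), 15 per group. Initiation by single s.c. injection of 0.3 mg 4NQO in olive oil–cholesterol (20:1); promotion with 8% glycerol in drinking water ad libitum, test agent given at 0.0025% or 0.005%. Killed by cervical dislocation after 22-week promotion; pulmonary tumors counted per lobe under dissecting microscope. Student's t-test vs 4NQO + glycerol group.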

Mus musculus [3] = experiment: Inhibition of DMBA-induced/TPA-promoted carcinogenesis in mouse assessed as number of mouse bearing papillomas at 85 nmol administered twice weekly after 1 week of initiation for 17 weeks; type: functional; parameters: scale not given: the % may be the effect or the level left
In short: (§3)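 Female SPF ICR mice, 6 weeks old, 15 per group, backs shaved; single topical DMBA initiation (100 μg, 390 nmol) in 0.1 mL acetone. From 1 week after, promotion with TPA 1.7 nmol twice weekly, plus 85 nmol test agent. Papilloma incidence and number per mouse monitored weekly for 20 weeks.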

Mus musculus [4] = experiment: Inhibition of DMBA-induced/TPA-promoted carcinogenesis in mouse assessed as number of skin papillomas per mouse at 85 nmol administered twice weekly after 1 week of initiation for 10 weeks; type: functional; in short: as §3
Mus musculus [5] = experiment: Inhibition of 4NQO-induced/glycerol-promoted carcinogenesis in mouse assessed number of pulmonary tumors per mouse at 2.54 mg/week administered twice weekly after 5 weeks of initiation for 22 weeks; type: functional; in short: as §2
Raji [6] = experiment: Inhibition of 12-O-tetradecanoylphorbol-13-acetate induced EBV-early antigen activation in human Raji cells at 100 molar ratio relative to control; type: cell-based; settings: human gammaherpesvirus 4
In short: (§4)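 Raji cells in RPMI-1640 treated 48 h at 37 °C with n-butyric acid (4 mmol), TPA (32 pmol = 20 ng/mL) and test agent at 10, 100, 500 or 1000 mol ratio/TPA (0.32–32 nmol). EA-positive cells in smears detected by indirect immunofluorescence; induction expressed relative to TPA positive control (100%), n = 3, ±S.D.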

Raji [7] = experiment: Inhibition of 12-O-tetradecanoylphorbol-13-acetate induced EBV-early antigen activation in human Raji cells at 500 molar ratio relative to control; type: cell-based; settings: human gammaherpesvirus 4; in short: as §4
[8] = Cytotoxicity against human Raji cells assessed as cell viability at 500 molar ratio after 48 hrs; type: cell-based; settings: read-out: Activity
In short: (§5)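 Raji cells (EBV genome-carrying, Burkitt's lymphoma-derived) grown in RPMI-1640 and incubated 48 h at 37 °C with 4 mmol n-butyric acid, 32 pmol TPA (20 ng/mL) and test agent at 10–1000 mol ratio/TPA (0.32–32 nmol). Viability given as percentage of Raji cells; n = 3, ±S.D.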

Mus musculus [9] = experiment: Inhibition of 4NQO-induced/glycerol-promoted carcinogenesis in mouse assessed number of mouse with pulmonary tumors at 2.54 mg/week administered twice weekly after 5 weeks of initiation for 22 weeks; type: functional; parameters: scale not given: the % may be the effect or the level left; in short: as §2
Mus musculus [10] = experiment: Toxicity in 4NQO-induced/glycerol-promoted carcinogenesis mouse model assessed change in body weight at 2.54 mg/week administered twice weekly after 5 weeks of initiation for 22 weeks; type: organism-based; settings: in vivo; in short: as §1
[11] = Cytotoxicity against human Raji cells assessed as cell viability at 100 molar ratio after 48 hrs; type: cell-based; settings: read-out: Activity; in short: as §5
Mus musculus [12] = experiment: Inhibition of DMBA-induced/TPA-promoted carcinogenesis in mouse assessed as number of mouse bearing papillomas at 85 nmol administered twice weekly after 1 week of initiation for 8 weeks; type: functional; parameters: scale not given: the % may be the effect or the level left; in short: as §3
Mus musculus [13] = experiment: Inhibition of DMBA-induced/TPA-promoted carcinogenesis in mouse assessed as number of skin papillomas per mouse at 85 nmol administered twice weekly after 1 week of initiation for 20 weeks; type: functional; in short: as §3
Raji [14] = experiment: Inhibition of 12-O-tetradecanoylphorbol-13-acetate induced EBV-early antigen activation in human Raji cells at 10 molar ratio relative to control; type: cell-based; settings: human gammaherpesvirus 4; in short: as §4
Raji [15] = experiment: Inhibition of 12-O-tetradecanoylphorbol-13-acetate induced EBV-early antigen activation in human Raji cells at 1000 molar ratio relative to control; type: cell-based; settings: human gammaherpesvirus 4; in short: as §4
[16] = Cytotoxicity against human Raji cells assessed as cell viability at 10 molar ratio after 48 hrs; type: cell-based; settings: read-out: Activity; in short: as §5
Mus musculus [17] = experiment: Inhibition of 4NQO-induced/glycerol-promoted carcinogenesis in mouse assessed number of mouse with pulmonary tumors at 1.27 mg/week administered twice weekly after 5 weeks of initiation for 22 weeks; type: functional; parameters: scale not given: the % may be the effect or the level left; in short: as §2
Mus musculus [18] = experiment: Inhibition of DMBA-induced/TPA-promoted carcinogenesis in mouse assessed as number of mouse bearing papillomas at 85 nmol administered twice weekly after 1 week of initiation for 10 weeks; type: functional; parameters: scale not given: the % may be the effect or the level left; in short: as §3

CC(=O)O[C@@]1(C)C[C@@H](O)[C@]2(O)C=CO[C@@H](O[C@@H]3O[C@H](CO)[C@@H](O)[C@H](O)[C@H]3O)[C@@H]21
Activity (Mus musculus [1]): Non-toxic
Activity (Mus musculus [2]): 1.1
Activity (Mus musculus [3]): 80%
Activity (Mus musculus [4]): 2
Activity (Mus musculus [5]): 0.9
EBV-EA induction remaining (% of TPA control) (Raji [6]): 62.6%
EBV-EA induction remaining (% of TPA control) (Raji [7]): 19.9%
viability at 48 h, 500 molar ratio [8]: > 80%
Activity (Mus musculus [9]): 46.6%
Activity (Mus musculus [10]): Non-toxic
viability at 48 h, 100 molar ratio [11]: > 80%
Activity (Mus musculus [12]): 10%
Activity (Mus musculus [13]): 6
EBV-EA activation relative to TPA control (Raji [14]): 89.5%
EBV-EA induction remaining (% of TPA control) (Raji [15]): 0%
viability at 48 h, 10 molar ratio [16]: > 80%
Activity (Mus musculus [17]): 53.3%
Activity (Mus musculus [18]): 20%
